Data taken from ChEMBL document CHEMBL1143314, “Bone selective effect of an estradiol conjugate with a novel tetracycline-derived bone-targeting agent” (2009).
Blank lines part the entries; values can stand above or below the compound they belong to. Active and inactive are the calls of the source. No cut-off for these calls is given here.

How the values were obtained:
Hydroxyapatite [1] = assay: Binding affinity to bone mineral hydroxyapatite assessed as binding index
Method in brief: (§1)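 Analyte 10^-5 M final in 50 mM Tris–HCl pH 7.4, 1% DMSO (from 10^-3 M DMSO stock), mixed by inversion 4 min with HA slurry (0.5 g/100 mL) or buffer alone, centrifuged 12,000g 3 min. Supernatant UV-vis scanned 220–520 nm; concentration at λmax by Beer–Lambert; fraction adsorbed calculated. Tetracycline reference set to index 100.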

Hydroxyapatite [2] = assay: Binding affinity to bone mineral hydroxyapatite; method in brief: as §1
Hydroxyapatite [3] = assay: Binding affinity to bone mineral hydroxyapatite relative to tetracyclin; method in brief: as §1
Rattus norvegicus [4] = assay: Antibone resorptive activity in sc dosed Sprague-Dawley rat assessed as inhibition of bilaterally ovariectomization-induced decrease in body weight normalized uterine mass administered 4 days after sugery at three times per week schedule for 6 weeks; format: functional
Method in brief: (§2)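 Three-month-old female Sprague–Dawley rats, bilaterally ovariectomized or sham-operated, given vehicle or drug s.c. three times weekly from 4 days post-surgery for 6 weeks. Excised femur and uterus weighed, normalized to body mass. Percent effect = (treatment − OVX control)/(sham − OVX control); n = 6–10 per group; mean SEM; ED50 from dose–response curves.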

Rattus norvegicus [5] = assay: Antibone resorptive activity in sc dosed Sprague-Dawley rat assessed as inhibition of bilaterally ovariectomization-induced decrease in body weight normalized femoral mass administered 4 days after sugery at three times per week schedule for 6 weeks; format: functional; method in brief: as §2

Activity (Hydroxyapatite [1]): 100
SMILES: CN(C)[C@@H]1C(O)=C(C(N)=O)C(=O)[C@@]2(O)C(O)=C3C(=O)c4c(O)cccc4[C@@](C)(O)[C@H]3C[C@@H]12

Activity (Hydroxyapatite [2]): inactive
SMILES: NC(=O)C1C(=O)CCCC1=O

Activity (Hydroxyapatite [3]): 50%
SMILES: NC(=O)c1c(O)ccc(N)c1O

SMILES: C[C@]12CC[C@@H]3c4ccc(O)cc4CC[C@H]3[C@@H]1CC[C@@H]2O [ESTRADIOL]
ED50 (Rattus norvegicus [4]): 0.009 µmol/kg
Activity (Rattus norvegicus [5]): Dose-dependent effect
ED50 (Rattus norvegicus [5]): 0.01 µmol/kg

Activity (Hydroxyapatite [2]): inactive
SMILES: NC(=O)c1c(O)cccc1O

Activity (Hydroxyapatite [2]): inactive
SMILES: O=C(O)c1c(O)cccc1O
